Data on 16 compounds can be found in ChEMBL document CHEMBL1821706, “Unprecedented citrinin trimer tricitinol B functions as a novel topoisomerase IIα inhibitor” (J Med Chem, 2011).

For assay [1], the system named is KB. The experiment in a line: Cytotoxicity against human KB cells after 72 hrs by SRB assay. In kind it is functional, cell-based. A digest of the protocol:
(§1)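 Adherent human tumour lines were seeded and exposed in triplicate to graded compound concentrations at 37 °C for 72 h. Growth was read by sulforhodamine B staining. IC50 (50% growth inhibition) was obtained by the Logit method from at least three independent experiments and reported as mean ± SD.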
A general note: The SRB assay estimates cell density from bound dye.

The test system of a further assay is HCT-116. The experiment in a line: Cytotoxicity against human HCT116 cells after 72 hrs by SRB assay. In kind it is functional, cell-based. Particulars: HCT-116, 72 h. A digest of the protocol: as §1
A further assay relates to HL-60. In words: Cytotoxicity against human HL60 cells after 72 hrs by MTT assay. In kind it is functional, cell-based. Particulars: HL-60, 72 h. A digest of the protocol: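 Cells were treated in triplicate with graded concentrations for 72 h at 37 °C and read by MTT. IC50 is the concentration giving 50% growth inhibition, derived by the Logit method from at least three independent experiments and given as mean ± SD.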

For assay [2], the system named is KB. The experiment in a line: Cytotoxicity against vincristine-resistant human KB cells over expressing P-glycoprotein after 72 hrs by SRB assay. In kind it is functional, cell-based. A digest of the protocol:
as §1

Assay [3] concerns KB. The experiment in a line: Drug resistance index, ratio of IC50 for vincristine-resistant human KB cells to IC50 for human KB cells. The format is functional.

In general, IC50 refers to the midpoint of a concentration-inhibition curve.

As for `CO[C@@]12Oc3cc(O)c(C)c([C@H](C)[C@@H](C)O)c3C=C1C(=O)C(C)=C1[C@H](C)[C@@H](C)O[C@]12O` [PENICITRINOL G], the IC50 in the assay on KB [1], in the assay on HCT-116 and with HL-60 was more than 10 µM throughout.
As to `Cc1c(O)cc(O)cc1[C@H](C)[C@@H](C)O` [PHENOL A], the IC50 in the assay on KB [1], in the assay on HCT-116 and with HL-60 was more than 10 µM throughout.
Regarding `Cc1oc2c(c1C)c(C)c(O)c1c3c4c(c(C)c(=O)cc-4oc12)[C@H](C)[C@@H](C)O3` [PENICITRINONE B], the IC50 in the assay on KB [1], in the assay on HCT-116 and in the assay on HL-60 was more than 10 µM in each case.
For the compound `COC1O[C@H](C)[C@@H](C)c2c(C)c3c(c(O)c21)[C@@H]1O[C@H](C)[C@@H](C)c2c(C)c(O)cc(c21)O3` (stereo partly drawn) [DICITRINOL B], the IC50 with KB [1] was 5.15 µM; in the assay on HCT-116, 5.8 µM; in the assay with HL-60 it was 6.06 µM.
For the compound `Cc1c(O)cc(O)c2c1[C@H](C)[C@@H](C)OC2` [DECARBOXYDIHYDROCITRININ], the IC50 with KB [1], with HCT-116 and with HL-60 was more than 10 µM in each case.
`CO[C@H]1O[C@H](C)[C@@H](C)c2c(C)c(O)c3c(c21)Oc1c([C@H]2O[C@H](C)[C@@H](C)c4c(C)c(O)cc(O)c42)c(O)c(C)c2c1[C@H]3O[C@H](C)[C@H]2C` [TRICITRINOL A]: the IC50 is more than 10 µM in the assay on KB [1], 8.57 µM in the assay on HCT-116 and 8.17 µM in the assay on HL-60.
Taken in the same sequence, the figures for `Cc1c2c(c3oc4cc(=O)c(C)c5c-4c(c3c1O)O[C@H](C)[C@H]5C)CO[C@H](C)[C@H]2C` [OXODICITRINOL A] were more than 10 µM, more than 10 µM and 8.91 µM.
`CC[C@]1(O)C[C@H]2CN(CCc3c([nH]c4ccccc34)[C@@](C(=O)OC)(c3cc4c(cc3OC)N(C=O)[C@H]3[C@@](O)(C(=O)OC)[C@H](OC(C)=O)[C@]5(CC)C=CCN6CC[C@]43[C@@H]65)C2)C1` [VINCRISTINE]: the IC50 turned out to be 0.02 µM in the assay on KB [1] and 1290 nM in the assay with KB [2]. Moreover, the “Ratio IC50” value with KB [3] was found to be 55.97.
Turning to `Cc1c2c(c3oc4cc(=O)c(C)c5c-4c(c3c1O)O[C@H](C)[C@H]5C)O[C@H](C)[C@H]2C` [DICITRININ A], the IC50 with KB [1], with HCT-116 and in the assay on HL-60 was more than 10 µM throughout.
Consider `CO[C@@]12O[C@H](C)[C@@H](C)C1=C(C)C1=C(C2=O)[C@@H]2O[C@H](C)[C@@H](C)c3c(C)c(O)cc(c32)O1` [PENICITRINOL F], for which the IC50 in the assay with KB [1], in the assay on HCT-116 and in the assay with HL-60 was more than 10 µM each time.
For `Cc1c(O)c2c(c3c1[C@H](C)[C@@H](C)O3)Oc1cc(O)c(C)c3c1[C@H]2O[C@H](C)[C@H]3C` [PENICITRINOL A], the IC50 with KB [1], with HCT-116 and in the assay on HL-60 was more than 10 µM in each case.
As to `COC1O[C@H](C)[C@@H](C)c2c(C)c(O)c3c(c21)Oc1cc(O)c(C)c2c1[C@H]3O[C@H](C)[C@H]2C` (stereo partly drawn) [DICITRINOL A], the IC50 in the assay on KB [1] came to 5.05 µM; in the assay with HCT-116, 4.54 µM; in the assay with HL-60, 5.98 µM.
`CC1=C2C(=CO[C@H](C)[C@H]2C)C(O)=C(C(=O)O)C1=O` [CITRININ]: the IC50 in the assay on KB [1], with HCT-116 and with HL-60 was more than 10 µM each time.
On to `Cc1c(O)c(C(=O)O)c(O)c2c1[C@H](C)[C@@H](C)OC2=O` [DIHYDROCITRINONE], for which the IC50 with KB [1], in the assay with HCT-116 and in the assay on HL-60 was more than 10 µM each time.
Take `CO[C@@]12O[C@H](C)[C@@H](C)C1=C(C)C(=O)C1=C2Oc2cc(O)c(C)c3c2[C@H]1O[C@H](C)[C@H]3C` [PENICITRINOL B]: the IC50 in the assay on KB [1], in the assay with HCT-116 and in the assay on HL-60 was more than 10 µM throughout.
Turning to `CC1=C2[C@H](C)[C@@H](C)O[C@@]2(O)[C@]2(O)Oc3cc(O)c(C)c([C@H](C)[C@@H](C)O)c3C=C2C1=O` [PENICITRINOL H], the IC50 in the assay on KB [1], in the assay on HCT-116 and with HL-60 was more than 10 µM in each case.
